Results: ChEMBL document CHEMBL2086296, “Synthesis of novel quinoline-2-one based chalcones of potential anti-tumor activity” (Eur J Med Chem, 2012)

Key:
EKVX [1] = experiment: (§1) Cytotoxicity against human EKVX cells after 24 hrs by SRB assay; type: functional
In short: (§2)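 NCI 60-line screen. Cells in RPMI 1640 with 5% FBS and 2 mM L-glutamine, seeded at 5,000–40,000 cells/well by doubling time, then incubated 24 h at 37 °C, 5% CO2 before dosing. Time-zero plates fixed with TCA at drug addition. DMSO stocks diluted in medium with gentamicin to five concentrations, […]. Protein read by SRB staining. GI50, TGI and LC50 derived relative to control and time-zero.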

NCI-H460 = experiment: Cytotoxicity against human NCI-H460 cells after 24 hrs by SRB assay; type: functional; conditions: NCI-H460, 24 h; in short: as §2
NCI-H522 = experiment: Cytotoxicity against human NCI-H522 cells after 24 hrs by SRB assay; type: functional; conditions: NCI-H522, 24 h; in short: as §2
HOP-92 [2] = experiment: (§3) Cytotoxicity against human HOP92 cells after 24 hrs by SRB assay; type: functional; conditions: HOP-92, 24 h; in short: as §2
HCT-15 = experiment: Cytotoxicity against human HCT15 cells after 24 hrs by SRB assay; type: functional; conditions: HCT-15, 24 h; in short: as §2
KM12 = experiment: Cytotoxicity against human KM12 cells after 24 hrs by SRB assay; type: functional; conditions: KM12, 24 h; in short: as §2
SF-539 = experiment: Cytotoxicity against human SF539 cells after 24 hrs by SRB assay; type: functional; conditions: SF-539, 24 h; in short: as §2
U-251 [3] = experiment: (§4) Cytotoxicity against human U251 cells after 24 hrs by SRB assay; type: functional; conditions: U-251, 24 h
In short: (§5)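 NCI 60-cell screen. Cells are grown in RPMI 1640 with 5% FBS and 2 mM L-glutamine and seeded at 5,000–40,000 cells/well according to doubling time. They are preincubated 24 h at 37 °C in 5% CO2, and Tz plates are TCA-fixed at drug addition. Drug stock is in DMSO, diluted in medium with gentamicin, and tested at five concentrations (100, 10, 1.0, 0.1, […]). Protein is read by SRB staining. GI50, TGI and LC50 are derived relative to time-zero and control wells.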

SF-268 = experiment: Cytotoxicity against human SF268 cells after 24 hrs by SRB assay; type: functional; conditions: SF-268, 24 h; in short: as §2
LOX IMVI = experiment: Cytotoxicity against human LOXIMVI cells after 24 hrs by SRB assay; type: functional; in short: as §2
MDA-MB-435 = experiment: Cytotoxicity against human MDA-MB-435 cells after 24 hrs by SRB assay; type: functional; conditions: MDA-MB-435, 24 h; in short: as §2
OVCAR-3 [4] = experiment: (§6) Cytotoxicity against human OVCAR3 cells after 24 hrs by SRB assay; type: functional; conditions: OVCAR-3, 24 h; in short: as §2
RXF 393 = experiment: Cytotoxicity against human RXF393 cells after 24 hrs by SRB assay; type: functional; conditions: RXF 393, 24 h; in short: as §2
TK-10 = experiment: Cytotoxicity against human TK10 cells after 24 hrs by SRB assay; type: functional; conditions: TK-10, 24 h; in short: as §5
786-0 = experiment: Cytotoxicity against human 786-0 cells after 24 hrs by SRB assay; type: functional; conditions: 786-0, 24 h; in short: as §2
DU-145 = experiment: Cytotoxicity against human DU145 cells after 24 hrs by SRB assay; type: functional; conditions: DU-145, 24 h; in short: as §2
MCF7 = experiment: Cytotoxicity against human MCF7 cells after 24 hrs by SRB assay; type: functional; conditions: MCF7, 24 h; in short: as §2
CCRF-CEM [5] = experiment: (§7) Cytotoxicity against human CCRF-CEM cells after 24 hrs by SRB assay; type: cell-based
In short: (§8)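 NCI 60-cell screen. Cells grown in RPMI 1640 with 5% FBS and 2 mM L-glutamine, seeded at 5,000–40,000 cells/well, preincubated 24 h at 37 °C in 5% CO2. Drug stock in DMSO, diluted in medium with gentamicin; five final concentrations, 100, 10, 1.0, 0.1 and […]. Time-zero plates were TCA-fixed. Protein read by SRB staining; GI50, TGI and LC50 taken relative to time-zero.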

HL-60 = experiment: Cytotoxicity against human HL60 cells after 24 hrs by SRB assay; type: cell-based; conditions: hl-60, 24 h; in short: as §8
MOLT-4 = experiment: Cytotoxicity against human MOLT4 cells after 24 hrs by SRB assay; type: cell-based; conditions: molt-4, 24 h; in short: as §8
EKVX [6] = experiment: as §1; type: cell-based; in short: as §8
NCI-H23 = experiment: Cytotoxicity against human NCI-H23 cells after 24 hrs by SRB assay; type: cell-based; conditions: nci-h23, 24 h; in short: as §8
HOP-92 [7] = experiment: as §3; type: cell-based; conditions: hop-92, 24 h; in short: as §8
HT-29 = experiment: Cytotoxicity against human HT-29 cells after 24 hrs by SRB assay; type: cell-based; conditions: ht-29, 24 h; in short: as §8
HCC 2998 = experiment: Cytotoxicity against human HCC2998 cells after 24 hrs by SRB assay; type: cell-based; conditions: hcc 2998, 24 h; in short: as §8
U-251 [8] = experiment: as §4; type: cell-based; conditions: u-251, 24 h
In short: (§9)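 NCI 60-cell-line screen: cells grown in RPMI 1640 with 5% FBS and 2 mM L-glutamine, seeded at 5,000–40,000 cells/well by doubling time, and preincubated 24 h at 37 °C in 5% CO2. Time-zero plates were TCA-fixed. DMSO stocks were diluted in medium with gentamicin to five concentrations (100, 10, 1.0, 0.1, […]). Protein was read by SRB, and GI50, TGI and LC50 were derived against time-zero.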

SNB-75 = experiment: Cytotoxicity against human SNB75 cells after 24 hrs by SRB assay; type: cell-based; conditions: snb-75, 24 h; in short: as §9
RPMI-8226 = experiment: Cytotoxicity against human RPMI8226 cells after 24 hrs by SRB assay; type: functional; conditions: RPMI-8226, 24 h; in short: as §2
CCRF-CEM [9] = experiment: as §7; type: functional; in short: as §2
UACC-257 = experiment: Cytotoxicity against human UACC257 cells after 24 hrs by SRB assay; type: cell-based; conditions: uacc-257, 24 h; in short: as §9
OVCAR-3 [10] = experiment: as §6; type: cell-based; conditions: ovcar-3, 24 h; in short: as §8
OVCAR-5 = experiment: Cytotoxicity against human OVCAR5 cells after 24 hrs by SRB assay; type: cell-based; conditions: ovcar-5, 24 h; in short: as §8
ACHN = experiment: Cytotoxicity against human ACHN cells after 24 hrs by SRB assay; type: cell-based; in short: as §8
CAKI-1 = experiment: Cytotoxicity against human CAKI-1 cells after 24 hrs by SRB assay; type: cell-based; conditions: caki-1, 24 h; in short: as §8
SN12C = experiment: Cytotoxicity against human SN12C cells after 24 hrs by SRB assay; type: cell-based; in short: as §9
BT-549 = experiment: Cytotoxicity against human BT549 cells after 24 hrs by SRB assay; type: cell-based; conditions: bt-549, 24 h; in short: as §8
T47D = experiment: Cytotoxicity against human T47D cells after 24 hrs by SRB assay; type: cell-based; in short: as §9

`O=C(/C=C/c1cc2ccccc2[nH]c1=O)c1ccc(Cl)cc1` was tested, and the GI50 (EKVX [1]) was 4.92 µM, the TGI (EKVX [1]) was over 100 µM and the GI50 (NCI-H460) was 3.99 µM. The TGI (NCI-H460) was 18.9 µM, the GI50 (NCI-H522) was 2230 nM and the TGI (NCI-H522) was 6.58 µM. It also gave a GI50 (HOP-92 [2]) of 5.74 µM, a TGI (HOP-92 [2]) of 50.5 µM and a GI50 (HCT-15) of 3.18 µM. It also gave a TGI (HCT-15) of 20.2 µM, a GI50 (KM12) of 3.23 µM and a TGI (KM12) of 16.3 µM. The GI50 (SF-539) was 2070 nM, the TGI (SF-539) was 8.02 µM and the GI50 (U-251 [3]) was 2520 nM. The TGI (U-251 [3]) was 11.4 µM, the GI50 (SF-268) was 7.15 µM and the TGI (SF-268) was 63.1 µM. For the same compound, the GI50 (LOX IMVI) was 3260 nM, the TGI (LOX IMVI) was 22.1 µM and the GI50 (MDA-MB-435) was 2.83 µM. The TGI (MDA-MB-435) was 13.1 µM, the GI50 (OVCAR-3 [4]) was 5.9 µM and the TGI (OVCAR-3 [4]) was 30.9 µM. The GI50 (RXF 393) was 4.32 µM, the TGI (RXF 393) was 29.9 µM and the GI50 (TK-10) was 5.05 µM. The TGI (TK-10) was 20.8 µM, the GI50 (786-0) was 13.8 µM and the TGI (786-0) was over 100 µM. The GI50 (DU-145) was 4.08 µM, the TGI (DU-145) was 48.9 µM and the GI50 (MCF7) was 2410 nM. It also gave a TGI (MCF7) of over 100 µM, an LC50 (CCRF-CEM [5]) of over 100 µM and an LC50 (HL-60) of over 100 µM. It also gave an LC50 (MOLT-4) of over 100 µM, an LC50 (EKVX [6]) of over 100 µM and an LC50 (NCI-H23) of over 100 µM. For the same compound, the LC50 (HOP-92 [7]) was over 100 µM, the LC50 (HT-29) was over 100 µM and the LC50 (HCC 2998) was 59.6 µM. The LC50 (U-251 [8]) was 39.7 µM, the LC50 (SNB-75) was over 100 µM and the GI50 (RPMI-8226) was 2230 nM. The TGI (RPMI-8226) was 16.1 µM, the GI50 (CCRF-CEM [9]) was 3.5 µM and the TGI (CCRF-CEM [9]) was over 100 µM. It also gave an LC50 (UACC-257) of over 100 µM, an LC50 (OVCAR-3 [10]) of over 100 µM and an LC50 (OVCAR-5) of over 100 µM. It also gave an LC50 (ACHN) of 90.6 µM, an LC50 (CAKI-1) of 6.8 µM and an LC50 (SN12C) of over 100 µM. For the same compound, the LC50 (BT-549) was 97.6 µM and the LC50 (T47D) was over 100 µM.
Compound `COc1ccc(C(=O)/C=C/c2cc3ccccc3[nH]c2=O)cc1` has a GI50 (EKVX [1]) of 4.4 µM, a TGI (EKVX [1]) of 83.8 µM and a GI50 (NCI-H460) of 2.75 µM. The TGI (NCI-H460) was 8.34 µM, the GI50 (NCI-H522) was 2120 nM and the TGI (NCI-H522) was 6.13 µM. It also gave a GI50 (HOP-92 [2]) of 2.97 µM, a TGI (HOP-92 [2]) of 8.76 µM and a GI50 (HCT-15) of 3.18 µM. For the same compound, the TGI (HCT-15) was 21.1 µM, the GI50 (KM12) was 2.85 µM and the TGI (KM12) was 7.81 µM. For the same compound, the GI50 (SF-539) was 2760 nM, the TGI (SF-539) was 7.49 µM and the GI50 (U-251 [3]) was 2700 nM. For the same compound, the TGI (U-251 [3]) was 10.9 µM, the GI50 (SF-268) was 2.85 µM and the TGI (SF-268) was 9.77 µM. For the same compound, the GI50 (LOX IMVI) was 1850 nM, the TGI (LOX IMVI) was 5.54 µM and the GI50 (MDA-MB-435) was 3.92 µM. For the same compound, the TGI (MDA-MB-435) was 17.4 µM, the GI50 (OVCAR-3 [4]) was 2.49 µM and the TGI (OVCAR-3 [4]) was 6.72 µM. The GI50 (RXF 393) was 3.41 µM, the TGI (RXF 393) was 8.53 µM and the GI50 (TK-10) was 3.54 µM. For the same compound, the TGI (TK-10) was 55.8 µM, the GI50 (786-0) was 3.52 µM and the TGI (786-0) was over 100 µM. For the same compound, the GI50 (DU-145) was 3.14 µM, the TGI (DU-145) was 11.2 µM and the GI50 (MCF7) was 2860 nM. For the same compound, the TGI (MCF7) was 88.7 µM, the LC50 (CCRF-CEM [5]) was over 100 µM and the LC50 (HL-60) was over 100 µM. The LC50 (MOLT-4) was over 100 µM, the LC50 (EKVX [6]) was over 100 µM and the LC50 (NCI-H23) was over 100 µM. The LC50 (HOP-92 [7]) was 80.9 µM, the LC50 (HT-29) was over 100 µM and the LC50 (HCC 2998) was 29 µM. For the same compound, the LC50 (U-251 [8]) was over 100 µM, the LC50 (SNB-75) was 47.2 µM and the GI50 (RPMI-8226) was 2790 nM. For the same compound, the TGI (RPMI-8226) was over 100 µM, the GI50 (CCRF-CEM [9]) was 4.04 µM and the TGI (CCRF-CEM [9]) was over 100 µM. For the same compound, the LC50 (UACC-257) was 65.5 µM, the LC50 (OVCAR-3 [10]) was 29.8 µM and the LC50 (OVCAR-5) was over 100 µM. The LC50 (ACHN) was 57 µM, the LC50 (CAKI-1) was 6.9 µM and the LC50 (SN12C) was over 100 µM. For the same compound, the LC50 (BT-549) was 46.3 µM and the LC50 (T47D) was over 100 µM.
